Results reported in ChEMBL document CHEMBL1155099, “Natural products in parallel synthesis: triazole libraries of nonactic acid” (2008).
Calls of active or inactive are those of the source.

How the values were obtained:
Type in all cases: functional, organism-based
Escherichia coli = experiment: Antibacterial activity against Escherichia coli at 1 mM by almar blue dye reduction assay
Outline: (§1)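 Single-point primary screen at 1 mM using Alamar Blue dye reduction as the growth read-out.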

Pseudomonas aeruginosa = experiment: Antibacterial activity against Pseudomonas aeruginosa at 1 mM by almar blue dye reduction assay; outline: as §1
Bacillus subtilis = experiment: Antibacterial activity against Bacillus subtilis at 1 mM by almar blue dye reduction assay; outline: as §1
Staphylococcus aureus = experiment: Antibacterial activity against Staphylococcus aureus at 1 mM by almar blue dye reduction assay; outline: as §1
Bacillus cereus = experiment: Antibacterial activity against Bacillus cereus at 1 mM by almar blue dye reduction assay; outline: as §1
Candida albicans = experiment: Antifungal activity against Candida albicans at 1 mM by almar blue dye reduction assay; outline: as §1
Saccharomyces cerevisiae = experiment: Antifungal activity against Saccharomyces cerevisiae at 1 mM by almar blue dye reduction assay; outline: as §1
Bacillus anthracis = experiment: Antibacterial activity against Bacillus anthracis at 1mM by almar blue dye reduction assay
Cryptococcus neoformans = experiment: Antifungal activity against Cryptococcus neoformans at 1 mM by almar blue dye reduction assay; outline: as §1

Measured: Activity

CC(C)NC(=O)[C@H](C)[C@H]1CC[C@@H](C[C@@H](C)n2cc(C#CCCCC#N)nn2)O1
inactive: all assays above

CC(C)NC(=O)[C@H](C)[C@H]1CC[C@@H](C[C@@H](C)n2cc(C#CCN(C)C)nn2)O1
inactive: all assays above

CC(C)NC(=O)[C@H](C)[C@H]1CC[C@@H](C[C@@H](C)n2cc(C#Cc3ccccc3)nn2)O1
inactive: all assays above

C[C@H](C[C@@H]1CC[C@H]([C@@H](C)C(=O)N2CCCC2)O1)n1cc(C#CC2=CCCCC2)nn1
inactive: all assays above

CCC(=O)OCC#Cc1cn([C@H](C)CC2CCC([C@@H](C)C(=O)N(C)Cc3ccccc3)O2)nn1 (single isomer, unassigned)
inactive: all assays above

CCN(CC)C(=O)[C@H](C)[C@H]1CC[C@@H](C[C@@H](C)n2cc(C#CC3=CCCCC3)nn2)O1
inactive: all assays above

CCCNC(=O)NCC#Cc1cn([C@H](C)CC2CCC([C@@H](C)C(=O)N(CC)CC)O2)nn1 (single isomer, unassigned)
inactive: all assays above

C[C@H](CC1CCC([C@@H](C)C(=O)N2CCCC2)O1)n1cc(C#CCCCC#N)nn1 (single isomer, unassigned)
inactive: all assays above

C[C@H](C[C@@H]1CC[C@H]([C@@H](C)C(=O)N2CCN(CC3CCCO3)CC2)O1)n1cc(C#CCN(C)CCc2ccccc2)nn1 (stereo partly specified)
inactive: all assays above

CCN(CC)C(=O)[C@H](C)C1CCC(C[C@@H](C)n2cc(C#CCOC(=O)OCc3ccccc3)nn2)O1 (single isomer, unassigned)
inactive: all assays above

C[C@H](C[C@@H]1CC[C@H]([C@@H](C)C(=O)N(C)Cc2ccccc2)O1)n1cc(C#CCc2ccccc2)nn1
inactive: all assays above

CC(C)NC(=O)[C@H](C)[C@H]1CC[C@@H](C[C@@H](C)n2cc(C#CC3=CCCCC3)nn2)O1
inactive: all assays above

CC(C)NC(=O)[C@H](C)C1CCC(C[C@@H](C)n2cc(C#CCNC(=O)OCc3ccccc3)nn2)O1 (single isomer, unassigned)
inactive: all assays above

COCCNCC#Cc1cn([C@H](C)C[C@@H]2CC[C@H]([C@@H](C)C(=O)N(C)Cc3ccccc3)O2)nn1
inactive: all assays above

CCN(CC)C(=O)[C@H](C)[C@H]1CC[C@@H](C[C@@H](C)n2cc(C#CCN3CCOCC3)nn2)O1
inactive: all assays above

C[C@H](C[C@@H]1CC[C@H]([C@@H](C)C(=O)N(C)Cc2ccccc2)O1)n1cc(C#CC2=CCCCC2)nn1
inactive: all assays above

C[C@H](C[C@@H]1CC[C@H]([C@@H](C)C(=O)N(C)Cc2ccccc2)O1)n1cc(C#CCN2CCC(c3ccccc3)CC2)nn1
inactive: all assays above

C[C@H](C[C@@H]1CC[C@H]([C@@H](C)C(=O)N2CCCC2)O1)n1cc(C#Cc2ccccc2)nn1
not listed: Saccharomyces cerevisiae
inactive: all other assays above
